# Screen size: about 340,000 compounds; about 3,000 (0.88%) were called active.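 The calls were made as follows: active = inhibition above about 50% at 20 µM (limit read from the data); inactive = the rest.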 The entries come from a sample that favours actives as a whole.
# Target: Carboxy-terminal domain RNA polymerase II polypeptide A small phosphatase 1 (Homo sapiens) (UniProt Q9GZU7)
# Experiment: inhibition of human SCP1 dephosphorylation activity – biochemical, colorimetric, uHTS, primary screen (AID 493091);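 also: plate controls were DMSO wells with enzyme for no effect and wells lacking enzyme for full effect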
# Settings: Recombinant Scp1, phosphopeptide, malachite green phosphate absorbance; at 20 µM; active compounds read high
# In short: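 System: SCP-1 catalytic domain; Reagent: Phospho 17-mer peptide substrate; Doses: one concentration, 20 µM, with 1.0% DMSO; Incubation: 45 min room-temperature reaction, 5 min colour, 30 min stabiliser; Signal: Phosphate-binding colour reagent, absorbance read at 630 nm.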
# Chain of Carboxy-terminal domain RNA polymerase II polypeptide A small phosphatase 1 (Homo sapiens) (Q9GZU7 76-261 limits assumed): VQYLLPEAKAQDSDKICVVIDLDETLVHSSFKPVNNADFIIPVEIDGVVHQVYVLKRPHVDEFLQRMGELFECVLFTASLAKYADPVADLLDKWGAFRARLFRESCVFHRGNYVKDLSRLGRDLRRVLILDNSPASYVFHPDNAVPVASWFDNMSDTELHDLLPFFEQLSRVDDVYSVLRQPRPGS
row,Structure (SMILES),inhibition
1,Cc1ccc2cc(/C=N/Nc3ccc(C(=O)O)cc3)c(Cl)nc2c1,0.89% (inactive)
2,Cc1cc2occ(CC(=O)NNC(=O)c3ccccc3F)c2cc1C,-10.5% (inactive)
3,COCCNC(=O)c1snc2ccc(Cl)cc12,-6.6% (inactive)
4,O=C(Nc1nnc(SCc2ccccc2Cl)s1)c1cccc([N+](=O)[O-])c1,-14% (inactive)
5,C=CCn1c(=S)[nH]c2scc(-c3ccco3)c2c1=O,67.9% (active)
6,COc1ccc(/C(O)=C2/C(=O)C(=O)N(c3nc(C)c(C)s3)C2c2ccco2)cc1 (configuration not stated),-0.42% (inactive)
7,Cc1[nH]c2ccccc2c1/C=N/NC(=O)CNC(=O)c1ccc2c(c1)OCO2,-5.09% (inactive)
8,O=C(CN1CCCCC1)NC(=O)Nc1ccccc1F,1.25% (inactive)
9,CC(C)=CCN1CCN(Cc2cc3ccccc3[nH]2)CC1CCO (configuration not stated),-3.55% (inactive)
10,COCCN(C(=S)Nc1cccc(Cl)c1C)C(C)c1ccco1 (configuration not stated),-5.75% (inactive)
11,COc1cc(/C=C/c2ccc(/C=C/c3cc(OC)c(OC)c(OC)c3)cc2)cc(OC)c1OC,4.65% (inactive)
12,Cc1noc(C)c1NC(=O)Nc1cccc2c1O[C@H](CN(C)C(=O)Nc1ccccc1)[C@@H](C)CN([C@H](C)CO)C2=O,-8.19% (inactive)
13,CCCC(=O)Nc1ccccc1N1CCN(C(=O)c2ccccc2)CC1,-9.5% (inactive)
14,CC(=O)Nc1ccc(S(=O)(=O)NC(C)C(=O)OCCOc2ccc(F)cc2)cc1 (configuration not stated),-7.64% (inactive)
15,COc1ccc(S(=O)(=O)c2c[nH]c(=S)[nH]c2=O)cc1Cl,52.5% (active)
16,COc1ccc(S(=O)(=O)N2CCC(C(=O)N3CCCC3)CC2)cc1C,-3.35% (inactive)
17,O=S(=O)(c1ccc(Br)c2ccccc12)N1CCOCC1,-7.33% (inactive)
18,O=C(Nc1cc2c3c(c1)CC(=O)N3CCC2)c1ccccc1F,-6.14% (inactive)
19,O=c1c2cc(-c3ccccc3)sc2nc2n1N=C(c1cccs1)CS2,79.1% (active)
20,C/C(CC(=O)Nc1ccc(Cl)cc1)=N\NC(=O)C(=O)NCCO,-2.46% (inactive)
21,CCOC(=O)C1CCN(C(=O)C2CCCN(S(=O)(=O)c3ccc(OC)c(Cl)c3)C2)CC1 (configuration not stated),-4.52% (inactive)
22,COc1cccc(CC(=O)OCC(=O)NCc2ccc3c(c2)OCO3)c1,64.5% (active)
23,CC1CC(C)CN(C/C=C/c2ccccc2[N+](=O)[O-])C1 (configuration not stated),-6.48% (inactive)

row,Structure (SMILES),inhibition
1,CCCNC(=O)CCc1c(C)nc2c(c(C)nn2-c2ccccc2)c1C,-19% (inactive)
2,COc1ccc(C(=O)N(CCN2CCOCC2)CC(=O)NC2CCCC2)cc1OC,-4.37% (inactive)
3,CCOC(=O)c1oc2c(CN3CCN(CCO)CC3)c(O)c(CC)cc2c(=O)c1-c1nc2ccccc2s1,-2.5% (inactive)
4,Cc1cc(NC(=O)[C@H](C)NC(=O)c2ccco2)ccc1Br,-11% (inactive)
5,O=c1c(Cl)c(NCc2ccc(F)cc2Cl)cnn1C12CC3CC(CC(C3)C1)C2,17.9% (inactive)
6,CCOc1ccc(OCC)c(NC(=O)CCS(=O)(=O)c2ccc(C)cc2)c1,-14.2% (inactive)
7,C[C@H](CO)N1C[C@H](C)[C@@H](CN(C)C(=O)Nc2ccc3c(c2)OCO3)Oc2c(cccc2N(C)C)C1=O,38.7% (inactive)
8,Cc1ccc(C2(C)NC(=O)N(CC(=O)Nc3ccccc3C(=O)N3CCCCC3)C2=O)cc1 (configuration not stated),65.5% (active)
9,C[C@@H]1CN([C@@H](C)CO)C(=O)c2cccc(NS(=O)(=O)c3ccc(F)cc3)c2O[C@H]1CN(C)C(=O)NC1CCCCC1,-0.48% (inactive)
10,CCCCOC(=O)c1ccc(N2C(=O)CC(N3CCN(C/C=C/c4ccccc4)CC3)C2=O)cc1 (configuration not stated),-2.23% (inactive)
11,COC(=O)Cc1c(-c2[nH]c3ccccc3c2CC(=O)OC)[nH]c2ccccc12,-13.3% (inactive)
12,CC12CCC(C(=O)N3CCN(c4ncccn4)CC3)(c3nc4ccccc4nc31)C2(C)C (configuration not stated),-9.3% (inactive)
13,Cc1oc2c(C)c3oc(=O)c(CC(=O)N[C@@H](CC(C)C)C(=O)N[C@@H](Cc4ccccc4)C(=O)O)c(C)c3cc2c1C,88% (active)
14,O=S1(=O)CC/C(=N\Nc2ccc(F)cc2)c2ccsc21,-1.87% (inactive)
15,CCOC(=O)c1cnc(SCC(=O)NCc2ccco2)nc1N,-2.2% (inactive)
16,COc1cccc2sc(N(CCCN(C)C)C(=O)C(c3ccccc3)c3ccccc3)nc12,59.4% (active)
17,CC(C)(C)c1cc2cccnc2n1Cc1cccc(F)c1,-1.78% (inactive)
18,CCOC(=O)CNC(=O)c1nn(-c2cccc(OC)c2)c(=O)c2ccccc12,1.07% (inactive)
19,Cc1ccc(CCCOC(=O)C[N+]2(C)CCCCC2)cc1,4.77% (inactive)
20,O=C(CCn1ccc([N+](=O)[O-])n1)Nc1nccs1,-5.19% (inactive)
21,CCCn1nc(NS(=O)(=O)c2ccc(F)cc2)c2cc3ccccc3nc21,3.78% (inactive)
22,CC1CC(c2ccccc2)n2nc(NC(=O)c3cccs3)nc2N1 (configuration not stated),2.86% (inactive)
23,O=C(CSc1ccc(/C=N/NC(=O)c2cccc(F)c2)o1)Nc1ccccc1,-3.74% (inactive)

row,Structure (SMILES),inhibition
1,Cc1ccn2c(=O)nc(SCC(=O)NCc3ccc(F)cc3)nc2c1,16.3% (inactive)
2,CCOC(=O)C1CCCN(C(=O)c2ccc(CS(=O)(=O)c3ccc(Br)cc3)o2)C1 (configuration not stated),5.99% (inactive)
3,CC1C(=O)C(C)C(c2ccc(O)cc2)NC1c1ccc(O)cc1 (configuration not stated),-7.74% (inactive)
4,COc1ccc(CCNC(=O)COC(=O)c2cnc(Cl)c(Cl)c2)cc1,-7.74% (inactive)
5,O=C(Cn1cnc([N+](=O)[O-])n1)NCCc1ccccc1,-2.5% (inactive)
6,COc1ccc2[nH]c3c(C)c4cc[n+](C)cc4c(C)c3c2c1,64.5% (active)
7,CN(C)S(=O)(=O)c1cc(NC(=O)CN2C(=O)NC3(CCCc4ccccc43)C2=O)ccc1Cl (configuration not stated),-6.5% (inactive)
8,CN(C)C(CNC(=O)c1ccc(S(=O)(=O)NCc2ccco2)cc1)c1ccccc1 (configuration not stated),-0.87% (inactive)
9,COc1ccc(S(=O)(=O)NCCCCOc2ccc(Cl)cc2)cc1,-3.96% (inactive)
10,Cc1c(NC(=O)C(C)OC(=O)c2c3c(nc4ccccc24)CCC(C)C3)c(=O)n(-c2ccccc2)n1C (configuration not stated),-2.49% (inactive)
11,COc1ccc(NC(=O)c2ccco2)cc1NC(=O)c1ccc(C#N)cc1F,6.99% (inactive)
12,CC(=O)Nc1ccccc1Sc1ccc2c3c(cccc13)C(=O)N(c1ccc(C)cc1)C2=O,53.1% (active)
13,COCCOC(=O)C1=C(C)NC(=O)NC1c1cc2c(cc1Br)OCO2 (configuration not stated),-6.54% (inactive)
14,C=C(C)C(=O)Nc1cccc(C2=NOC3(C2)C[C@H](C(N)=O)N(C(=O)C(c2ccccc2)c2ccccc2)C3)c1 (some centres not stated),70.2% (active)
15,Cn1c(N)c(C(=O)COC(=O)c2cnc(Cl)c(Cl)c2)c(=O)n(C)c1=O,-5.15% (inactive)
16,Cc1ccc(N2C(=O)N3[C@@H]4c5ccccc5OC[C@@H]4[C@@H](c4ccccc4)[C@@]3(C)C2=O)cc1,-17.6% (inactive)
17,Cc1ccc(C(=O)NNC(=O)c2ccc3c(c2)OCCO3)cc1,-11.5% (inactive)
18,COCCNC(=O)Nc1ccc2nc(-c3ccco3)c(-c3ccco3)nc2c1,79.6% (active)
19,CC1=NN(C(=O)CCCc2ccccc2)C(O)(C(F)(F)F)C1 (configuration not stated),-2.98% (inactive)
20,C=C1c2c(Cl)ccc(O)c2C(O)=C2C(=O)[C@]3(O)C(O)=C(C(N)=O)C(=O)[C@@H](N(C)C)[C@@H]3[C@@H](O)C12 (some centres not stated),65.5% (active)
21,Cc1nnc(SCC2=C(C(=O)O)N3C(=O)C(NC(=O)Cn4nc(C)c(Cl)c4C)C3SC2)s1 (configuration not stated),14.4% (inactive)
22,CC(=O)c1cccc(NC(=O)C2COc3ccccc3O2)c1 (configuration not stated),-3.69% (inactive)
23,Cn1c(N)c(C(=O)COC(=O)c2cccc(S(=O)(=O)N3CCOCC3)c2)c(=O)n(C)c1=O,3.96% (inactive)

row,Structure (SMILES),inhibition
1,O=C(NNC(=O)c1ccc2ccccc2c1)c1ccc(Cl)cc1,99.5% (active)
2,CCCCCC(=O)Nc1ccc(S(=O)(=O)Nc2ccc(Cl)nn2)cc1,4.6% (inactive)
3,C[C@H](CO)N1C[C@H](C)[C@@H](CN(C)C(=O)NC2CCCCC2)Oc2ccc(NC(=O)c3ccncc3)cc2C1=O,57.7% (active)
4,Cc1onc(-c2c(F)cccc2Cl)c1C(=O)Nc1cccc(S(=O)(=O)N2CCCCC2)c1,-7.5% (inactive)
5,O=C(NCCC1=CCCCC1)c1ccc(-n2cncn2)cc1,0.7% (inactive)
6,Cc1ccc(-c2nnc(CN3CCN(C)CC3)o2)cc1,-6% (inactive)
7,COc1cc2c(cc1OC)C1C(=O)c3cc(OS(C)(=O)=O)c(OC)cc3C1N(C)C2=O (configuration not stated),7.12% (inactive)
8,Clc1ccc(CSc2nnc3c(n2)[nH]c2ccccc23)cc1,-4.5% (inactive)
9,Cc1ccc(OCCC(=O)OCC(=O)N2c3ccccc3NC(=O)C2(C)C)cc1,3.3% (inactive)
10,O=C(NN=Cc1ccccc1)c1ccccc1,-6.69% (inactive)
11,O=C(Cc1ccccc1Cl)N1CCN(c2ccccn2)CC1,-2.92% (inactive)
12,Cc1cccc(C)c1NC(=O)COC(=O)c1ccccc1O,-5.49% (inactive)
13,CC(C)NC(=O)NC(=O)COC(=O)c1ccc(NC(=O)CC#N)cc1,-2.24% (inactive)
14,COc1ccc2cc(C3=CC(=O)C[C@H](c4ccc5c(c4)OCO5)C3)ccc2c1,-11% (inactive)
15,C=C1c2cccc(OC)c2O[C@H](C(=O)OCC)[C@@H]1CCCCCC,101% (active)
16,CSc1ccc(Cl)c(C(=O)OCC(=O)N2CCNC2=O)c1,0.5% (inactive)
17,COc1ccc(NC2CCCN(C(=O)c3ccncc3)C2)cc1 (configuration not stated),3.08% (inactive)
18,Cc1c(CC(=O)N2CCN(C(=O)C3COc4ccccc4O3)CC2)c(=O)oc2c(O)c(O)ccc12 (configuration not stated),79.7% (active)
19,CCOC(=O)CCc1c(C)c2ccc(OCc3nn[nH]n3)c(C)c2oc1=O,2.8% (inactive)
20,Cn1cnc([N+](=O)[O-])c1Sc1ccccc1,-15.4% (inactive)
21,O=C(CSc1ccc(-c2ccco2)nn1)Nc1cccc(F)c1,-4.82% (inactive)
22,O=C(c1cc2c(s1)CCC2)N1CCN(c2ccccc2)CC1,51.2% (active)
23,CC(=O)c1ccc(N2CCN(C(=O)c3ccc(Cl)c(S(=O)(=O)NC4CC4)c3)CC2)c(F)c1,-5.7% (inactive)

# Reference: PubChem BioAssay AID493091 (Sanford-Burnham Center for Chemical Genomics, 2011)
